Experiments:
[1] = test system: SK-OV-3; assay: Growth inhibition of human SKOV3 cells assessed as cell growth at 10^-5 M after 48 hrs by sulforhodamine B assay relative to control; format: functional; conditions: SK-OV-3, 48 h, read-out: Activity
How it was run: (§1)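 NCI-60 single-dose screen at 10^-5 M. Cells grown in RPMI 1640 with 5% FBS and 2 mM L-glutamine, plated at 5,000–40,000 cells/well according to doubling time, and preincubated 24 h at 37°C, 5% CO2. Compound dissolved in DMSO and added. Exposure 48 h. Adherent cells fixed with cold TCA (10% final), suspension cells with 16% final TCA. Read-out is 0.4% SRB staining, dye solubilised in 10 mM Tris, absorbance at 515 nm. Percent growth is calculated against the time-zero plate and untreated control.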

[2] = Growth inhibition of human NCI-ADR-RES cells assessed as cell growth at 10^-5 M after 48 hrs by sulforhodamine B assay relative to control; format: functional; conditions: read-out: Activity; how it was run: as §1
[3] = test system: OVCAR-8; assay: Growth inhibition of human OVCAR8 cells assessed as cell growth at 10^-5 M after 48 hrs by sulforhodamine B assay relative to control; format: functional; conditions: OVCAR-8, 48 h, read-out: Activity; how it was run: as §1
[4] = test system: OVCAR-3; assay: Growth inhibition of human OVCAR3 cells assessed as cell growth at 10^-5 M after 48 hrs by sulforhodamine B assay relative to control; format: functional; conditions: OVCAR-3, 48 h, read-out: Activity; how it was run: as §1
[5] = test system: M14; assay: Growth inhibition of human M14 cells assessed as cell growth at 10^-5 M after 48 hrs by sulforhodamine B assay relative to control; format: functional; conditions: M14, 48 h, read-out: Activity; how it was run: as §1
[6] = test system: SF-295; assay: Growth inhibition of human SF295 cells assessed as cell growth at 10^-5 M after 48 hrs by sulforhodamine B assay relative to control; format: functional; conditions: SF-295, 48 h, read-out: Activity; how it was run: as §1
[7] = test system: KM12; assay: Growth inhibition of human KM12 cells assessed as cell growth at 10^-5 M after 48 hrs by sulforhodamine B assay relative to control; format: functional; conditions: KM12, 48 h, read-out: Activity; how it was run: as §1
[8] = test system: NCI-H226; assay: Growth inhibition of human NCI-H226 cells assessed as cell growth at 10^-5 M after 48 hrs by sulforhodamine B assay relative to control; format: functional; conditions: NCI-H226, 48 h, read-out: Activity; how it was run: as §1
[9] = test system: HOP-92; assay: Growth inhibition of human HOP92 cells assessed as cell growth at 10^-5 M after 48 hrs by sulforhodamine B assay relative to control; format: functional; conditions: HOP-92, 48 h, read-out: Activity; how it was run: as §1
[10] = molecular target: T1, Leukotriene A-4 hydrolase (Homo sapiens, UniProt P09960); assay: Inhibition of human leukotriene A-4 hydrolase
T1 sequence (P09960 whole entry): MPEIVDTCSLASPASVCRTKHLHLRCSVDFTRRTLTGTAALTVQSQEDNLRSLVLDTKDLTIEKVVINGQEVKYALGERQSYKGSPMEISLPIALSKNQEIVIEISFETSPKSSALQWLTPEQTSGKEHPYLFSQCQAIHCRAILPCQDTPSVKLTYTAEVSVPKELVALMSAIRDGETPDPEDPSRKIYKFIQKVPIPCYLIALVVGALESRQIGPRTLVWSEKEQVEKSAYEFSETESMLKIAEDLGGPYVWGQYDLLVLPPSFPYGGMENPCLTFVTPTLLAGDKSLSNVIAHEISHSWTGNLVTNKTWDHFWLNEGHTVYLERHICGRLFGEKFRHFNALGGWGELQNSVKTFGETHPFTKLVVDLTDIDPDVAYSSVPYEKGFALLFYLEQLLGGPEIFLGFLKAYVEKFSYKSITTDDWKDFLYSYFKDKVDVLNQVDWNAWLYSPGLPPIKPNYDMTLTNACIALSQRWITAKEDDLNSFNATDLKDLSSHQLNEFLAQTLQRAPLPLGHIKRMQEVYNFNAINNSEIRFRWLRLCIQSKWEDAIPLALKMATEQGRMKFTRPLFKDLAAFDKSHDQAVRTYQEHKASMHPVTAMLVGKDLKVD

[11] = molecular target: T2, Cathepsin K (Homo sapiens, UniProt P43235); assay: Inhibition of human cathepsin K
T2 sequence (P43235 whole entry): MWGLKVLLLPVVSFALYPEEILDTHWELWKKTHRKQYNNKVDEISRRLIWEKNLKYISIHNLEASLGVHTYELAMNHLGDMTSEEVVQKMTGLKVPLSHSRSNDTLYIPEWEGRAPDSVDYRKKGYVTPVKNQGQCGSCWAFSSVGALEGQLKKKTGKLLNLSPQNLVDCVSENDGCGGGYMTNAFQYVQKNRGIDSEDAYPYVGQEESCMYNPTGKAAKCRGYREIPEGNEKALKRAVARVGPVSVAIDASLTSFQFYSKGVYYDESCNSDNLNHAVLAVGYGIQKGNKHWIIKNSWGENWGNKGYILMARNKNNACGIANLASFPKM

[12] = test system: T47D; assay: Growth inhibition of human T47D cells assessed as cell growth at 10^-5 M after 48 hrs by sulforhodamine B assay relative to control; format: functional; conditions: read-out: Activity
How it was run: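 NCI-60 single-dose screen, 10^-5 M final. Cells grown in RPMI 1640 with 5% FBS and 2 mM L-glutamine, seeded at 5,000–40,000 cells/well by doubling time. Preincubated 24 h at 37°C, 5% CO2. Compound in DMSO, diluted in medium with gentamicin, then 48 h exposure. Fixed with cold TCA, SRB stained, A515 read. Percent growth vs untreated control, time-zero plate corrected.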

[13] = test system: DU-145; assay: Growth inhibition of human DU145 cells assessed as cell growth at 10^-5 M after 48 hrs by sulforhodamine B assay relative to control; format: functional; conditions: DU-145, 48 h, read-out: Activity; how it was run: as §1
[14] = test system: PC-3; assay: Growth inhibition of human PC3 cells assessed as cell growth at 10^-5 M after 48 hrs by sulforhodamine B assay relative to control; format: functional; conditions: PC-3, 48 h, read-out: Activity; how it was run: as §1

| SMILES | growth at 10 µM [1] [%] | growth at 10 µM [2] [%] | growth at 10 µM [3] [%] | growth at 10 µM [4] [%] | growth at 10 µM [5] [%] | growth at 10 µM [6] [%] | growth at 10 µM [7] [%] | growth at 10 µM [8] [%] | growth at 10 µM [9] [%] | Ki [10] [µM] | Ki [11] [µM] | growth at 10 µM [12] [%] | growth at 10 µM [13] [%] | growth at 10 µM [14] [%] |
| --- | --- | --- | --- | --- | --- | --- | --- | --- | --- | --- | --- | --- | --- | --- |
| Cc1ccc(-c2csc(=N)n2CC(=O)N2CCOCC2)cc1 | 114 | 94.4 | 108 | 108 | 110 | 83.6 | 110 | 94.3 | 68.3 | 3.56 | 51.2 | 97.4 | 108 | 78.9 |
| N=c1scc(-c2ccccc2)n1CC(=O)N1CCN(c2ccccc2)CC1 | 94.5 | 86.5 | 94.7 | 109 | 101 | 72.4 | 104 | 93.7 | 59 | 0.643 | 11.6 | 91.2 | 111 | 72.3 |
| CC(=O)N1CCN(C(=O)Cn2c(-c3ccc(Cl)cc3)csc2=N)CC1 | 92.4 | 95.5 | 91.2 | 97.7 | 95.1 |  | 95.2 | 96.3 | 82 | 0.607 | 24.2 | 79 | 99 | 81.6 |
| Cc1ccc(-c2csc(=N)n2CC(=O)N2CCN(c3ccccc3)CC2)cc1 | 89.2 | 92.6 | 92.9 | 95.4 | 108 |  | 104 | 97.2 | 69.2 | 4.29 | 10.8 | 78 | 104 | 82.1 |
| N=c1scc(-c2ccccc2)n1CC(=O)N1CCOCC1 | 92.3 | 105 | 94.8 | 97 | 100 |  | 103 | 86.7 | 70 | 8.65 | 49.8 | 88.8 | 107 | 81.3 |
| CC(=O)N1CCN(C(=O)Cn2c(-c3ccccc3)csc2=N)CC1 | 89.4 | 105 | 96.7 | 102 | 97 |  | 102 | 88.8 | 75 | 2.59 | 21.9 | 85.9 | 112 | 83.5 |
